Experimental data reported in PMC2921709 (ChemMedChem, 2010).

What was measured:
[1] = tested on: Jurkat cells; assay: Annexin V-FITC/PI apoptosis assay; type: cell-based, human; conditions: 24 h treatment
Summary of the method: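 Jurkat cells exposed to test compound at various concentrations for 24 or 48 h, then harvested. Co-labelled with annexin V–FITC and PI and analysed by flow cytometry (excitation 488 nm; emission 525 and 585 nm). Reported as mean percentage of annexin-V-positive cells ± SEM, three independent experiments.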

[2] = tested on: Jurkat cells; assay: Mitochondrial ROS production; type: cell-based, human; conditions: 24 and 48 h
Summary of the method: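 Jurkat cells treated with test compound for 24 or 48 h, pelleted, then loaded in HBSS with hydroethidine (HE) or H2-DCFDA for 30 min at 37 °C. Cells re-pelleted into HBSS and read by flow cytometry: 488 nm excitation, emission 585 nm (HE) and 530 nm (DCF). Fluorescence intensity given as % of untreated control; mean ± SEM, three independent experiments.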

[3] = tested on: solid tumor cells; assay: MTT growth inhibition, solid tumor cell lines; type: cell-based; conditions: Homo sapiens, 72 h, read-out: GI50, solid tumor cells
Summary of the method: (§1)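 Cells seeded at 8 × 10^3 per well in 96-well plates and held 18 h at 37 °C, 5% CO2. Medium then replaced with test compound in complete medium at various concentrations for 72 h continuous exposure. Viability read by MTT. GI50 is the concentration giving 50% proliferation inhibition, from dose–response curves; mean ± SE of ≥3 independent experiments. Media: leukemia lines in RPMI-1640; solid-tumour lines in DMEM with penicillin G 115 U mL−1, streptomycin and 10% FBS.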

[4] = tested on: caspase-3 in Jurkat cells; assay: Caspase-3 activation by flow cytometry; type: cell-based, human; conditions: time- and concentration-dependent
[5] = tested on: HT-29; assay: MTT growth inhibition, HT-29 colon adenocarcinoma cells; type: cell-based, human; conditions: Homo sapiens, HT-29, 72 h, read-out: GI50 HT-29
Summary of the method: as §1

[6] = tested on: leukemia cells; assay: MTT growth inhibition, leukemia cell lines; type: cell-based, human; conditions: Homo sapiens, 72 h, read-out: GI50, leukemia cells
Summary of the method: as §1

[7] = tested on: Bcl-2 in Jurkat cells; assay: Flow cytometric analysis of Bcl-2 expression; type: cell-based, human; conditions: 24 and 48 h, flow cytometry
Summary of the method: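 Jurkat cells incubated with test compound for 24 and 48 h, then pelleted and permeabilised with a Fix&Perm kit. Labelled with FITC-conjugated anti-Bcl-2 monoclonal antibody, washed and analysed by flow cytometry. Mean ± SEM of two independent experiments.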

[8] = tested on: ML2; assay: MTT growth inhibition, ML-2 myeloid leukemia cells; type: cell-based, human; conditions: Homo sapiens, ML-2, 72 h, read-out: GI50 ML2
Summary of the method: as §1

[9] = tested on: Jurkat cells; assay: Flow cytometric cell-cycle analysis; type: cell-based, human
Summary of the method: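 Jurkat cells in exponential growth, 5 × 10^5 per sample, exposed to test compound at various concentrations for 24 h. Cells fixed in ice-cold 70% ethanol, treated with lysis buffer containing RNase A and 0.1% Triton X-100, then stained with PI. DNA content measured by flow cytometry and phases assigned from DNA histograms. Mean ± SEM of two independent experiments.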

[10] = tested on: ARO; assay: MTT growth inhibition, ARO anaplastic thyroid cells; type: cell-based, human; conditions: Homo sapiens, Thyroid cell, 72 h, read-out: GI50 ARO
Summary of the method: as §1

[11] = tested on: MCF-7; assay: MTT growth inhibition, MCF-7 breast adenocarcinoma cells; type: cell-based, human; conditions: Homo sapiens, MCF7, 72 h, read-out: GI50 MCF-7
Summary of the method: as §1

[12] = tested on: Jurkat; assay: MTT growth inhibition, Jurkat T-leukemia cells; type: cell-based, human; conditions: Homo sapiens, Jurkat, 72 h, read-out: GI50 Jurkat
Summary of the method: as §1

[13] = tested on: RS 4;11; assay: MTT growth inhibition, RS 4; type: cell-based, human; conditions: Homo sapiens, RS4-11, 72 h, read-out: GI50 RS 4;11
Summary of the method: as §1

[14] = tested on: HL-60; assay: MTT growth inhibition, HL-60 promyelocytic leukemia cells; type: cell-based, human; conditions: Homo sapiens, HL-60, 72 h, read-out: GI50 HL-60
Summary of the method: as §1

[15] = tested on: Bovine brain tubulin (colchicine site); assay: Inhibition of [3H]colchicine binding to tubulin; conditions: tubulin 1 μM, [3H]colchicine 5 μM
[16] = tested on: Hep G2; assay: MTT growth inhibition, HepG2 hepatoma cells; type: cell-based, human; conditions: Homo sapiens, HepG2, 72 h, read-out: GI50 Hep G2
Summary of the method: as §1

[17] = tested on: Jurkat cells; assay: Mitochondrial membrane potential; type: cell-based, human; conditions: 0.5 and 0.1 μM, 24 and 48 h
Summary of the method: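 After treatment, Jurkat cells were pelleted and resuspended in HBSS containing JC-1, then kept 10 min at 37 °C. They were spun again, taken up in HBSS and read by flow cytometry. Polarised mitochondria give red JC-1 aggregates (590 nm); depolarisation gives green monomers (530 nm).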

[18] = tested on: Bovine brain tubulin; assay: Inhibition of tubulin polymerization; type: biochemical; conditions: read-out: Tubulin Assembly IC50; tubulin 10 μM; 20 min incubation; ± SD
[19] = tested on: HeLa; assay: MTT growth inhibition, HeLa cervix carcinoma cells; type: cell-based, human; conditions: Homo sapiens, HeLa, 72 h, read-out: GI50 HeLa
Summary of the method: as §1

[20] = tested on: IGROV; assay: MTT growth inhibition, IGROV ovarian cancer cells; type: cell-based, human; conditions: Homo sapiens, IGROV, 72 h, read-out: GI50 IGROV
Summary of the method: as §1

[21] = tested on: K562; assay: MTT growth inhibition, K562 chronic myelogenous leukemia cells; type: cell-based, human; conditions: Homo sapiens, K562, 72 h, read-out: GI50 K562
Summary of the method: as §1

GI50 [3]: 400 to 1400 nM
GI50 [5]: 450 ± 100 nM
GI50 [6]: 0.5 to 10 nM
GI50 [8]: 10 ± 2 nM
GI50 [11]: 1400 ± 500 nM
GI50 [12]: 3 ± 0.1 nM
GI50 [14]: 2 ± 0.1 nM
Colchicine Binding Inhibition [%], 5 μM ([15]; compound 5 μM): 30 ± 4%
Colchicine Binding Inhibition [%], 50 μM ([15]; compound 50 μM): 56 ± 2%
GI50 [16]: 950 ± 150 nM
IC50 [18]: 1400 ± 200 nM
GI50 [19]: 400 ± 50 nM
GI50 [20]: 850 ± 200 nM
GI50 [21]: 30 ± 7 nM
SMILES: COc1cc(Cn2ccc3c4c(=O)cc(-c5ccccc5)[nH]c4ccc32)cc(OC)c1OC [Compound 12, 7-Phenyl-3-(3,4,5-trimethoxybenzyl)-3H-pyrrolo[3,2-f]quinolin-9(6H)-one]
induction of apoptotic (annexin-V-positive) cells, in words [1]: remarkable induction of apoptotic cells
ROS production (HE, H2-DCFDA), in words [2]: induced the production of ROS relative to control cells
caspase-3 activation, in words [4]: activate caspase-3
Bcl-2 expression, in words [7]: decrease Bcl-2 expression
arrest in G2/M phase (cell population) ([9]; 24 h, 0.25 μM, control 9.4 %): 65%
effect on cell-cycle progression (G2/M arrest, in words) ([9]; 24 h treatment): clear G2/M arrest pattern in a concentration-dependent manner
GI50 [10]: 580 ± 150 nM
GI50 [13]: 1 ± 0.1 nM
percentage of cells with low ΔΨmt (JC-1), in words [17]: significant increase in the percentage of cells with low ΔΨmt
